Source: ChEMBL document CHEMBL2346664, “Synthesis, characterization and in vitro anticancer evaluation of novel 1,2,4-triazolin-3-one derivatives” (2013)

Tests used:
Assay type in all cases: functional
MDA-MB-435 = assay: Growth inhibition of human MDA-MB-435 cells assessed as cell growth at 10 '-7 M after 48 hrs by sulforhodamine B assay; conditions: MDA-MB-435, 48 h, read-out: Activity
SNB-19 = assay: Growth inhibition of human SNB19 cells assessed as cell growth at 10 '-7 M after 48 hrs by sulforhodamine B assay; conditions: SNB-19, 48 h, read-out: Activity
SK-OV-3 = assay: Growth inhibition of human SKOV3 cells assessed as cell growth at 10 '-7 M after 48 hrs by sulforhodamine B assay; conditions: SK-OV-3, 48 h, read-out: Activity
OVCAR-5 = assay: Growth inhibition of human OVCAR5 cells assessed as cell growth at 10 '-6 M after 48 hrs by sulforhodamine B assay; conditions: OVCAR-5, 48 h, read-out: Activity
OVCAR-8 [1] = assay: Growth inhibition of human OVCAR8 cells assessed as growth inhibition at 10 uM after 48 hrs by sulforhodamine B assay; conditions: OVCAR-8, 48 h, read-out: GI
MDA-MB-231 = assay: Growth inhibition of human MDA-MB-231 cells assessed as growth inhibition at 10 uM after 48 hrs by sulforhodamine B assay; conditions: MDA-MB-231, 48 h, read-out: GI
SK-MEL-5 = assay: Growth inhibition of human SK-MEL-5 cells assessed as growth inhibition at 10 uM after 48 hrs by sulforhodamine B assay; conditions: SK-MEL-5, 48 h, read-out: GI
NCI-H23 [2] = assay: Growth inhibition of human NCI-H23 cells assessed as cell growth at 10 '-5 M after 48 hrs by sulforhodamine B assay; conditions: NCI-H23, 48 h, read-out: Activity
SN12C [3] = assay: Growth inhibition of human SN12C cells assessed as cell growth at 10 '-7 M after 48 hrs by sulforhodamine B assay; conditions: read-out: Activity
A498 = assay: Growth inhibition of human A498 cells assessed as cell growth at 10 '-4 M after 48 hrs by sulforhodamine B assay; conditions: A498, 48 h, read-out: Activity
Outline: (§1)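 Percent growth at each of the five concentrations of the 48 h continuous-exposure NCI SRB screen. Drug stocks were in DMSO at 400× the top final concentration and diluted in medium with gentamicin. Growth was calculated as [(Ti-Tz)/(C-Tz)]×100 when Ti ≥ Tz, or [(Ti-Tz)/Tz]×100 when Ti < Tz. Tz plates were fixed at drug addition; untreated wells served as control. Absorbance was read at 515 nm.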

SN12C [4] = assay: Growth inhibition of human SN12C cells assessed as cell growth at 10 '-8 M after 48 hrs by sulforhodamine B assay; conditions: read-out: Activity
DU-145 = assay: Growth inhibition of human DU145 cells assessed as cell growth at 10 '-5 M after 48 hrs by sulforhodamine B assay; conditions: DU-145, 48 h, read-out: Activity
786-0 = assay: Growth inhibition of human 786-0 cells assessed as cell growth at 10 '-8 M after 48 hrs by sulforhodamine B assay; conditions: 786-0, 48 h, read-out: Activity; outline: as §1
OVCAR-8 [5] = assay: Growth inhibition of human OVCAR8 cells assessed as cell growth at 10 '-5 M after 48 hrs by sulforhodamine B assay; conditions: OVCAR-8, 48 h, read-out: Activity
NCI-H23 [6] = assay: Growth inhibition of human NCI-H23 cells assessed as cell growth at 10 '-4 M after 48 hrs by sulforhodamine B assay; conditions: NCI-H23, 48 h, read-out: Activity
[7] = Growth inhibition of human EKVX cells assessed as cell growth at 10 '-8 M after 48 hrs by sulforhodamine B assay; conditions: read-out: Activity
RPMI-8226 = assay: Growth inhibition of human RPMI8226 cells after 48 hrs by sulforhodamine B assay; conditions: RPMI-8226, 48 h
HCT-15 = assay: Growth inhibition of human HCT15 cells assessed as cell growth at 10 '-7 M after 48 hrs by sulforhodamine B assay; conditions: HCT-15, 48 h, read-out: Activity
MDA-MB-468 = assay: Growth inhibition of human MDA-MB-468 cells assessed as cell growth at 10 '-5 M after 48 hrs by sulforhodamine B assay; conditions: MDA-MB-468, 48 h, read-out: Activity
COLO 205 = assay: Growth inhibition of human COLO205 cells assessed as cell growth at 10 '-5 M after 48 hrs by sulforhodamine B assay; conditions: COLO 205, 48 h, read-out: Activity
Outline: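 In the same five-dose SRB screen (48 h, 37 °C, 5% CO2), percentage growth was computed at each concentration from time-zero (Tz), control (C) and treated (Ti) absorbances. The formula was [(Ti−Tz)/(C−Tz)]×100 when Ti ≥ Tz, or [(Ti−Tz)/Tz]×100 when Ti < Tz.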

KM12 = assay: Growth inhibition of human KM12 cells assessed as growth inhibition at 10 uM after 48 hrs by sulforhodamine B assay; conditions: KM12, 48 h, read-out: GI
SF-295 = assay: Growth inhibition of human SF295 cells assessed as growth inhibition at 10 uM after 48 hrs by sulforhodamine B assay; conditions: SF-295, 48 h, read-out: GI
HT-29 [8] = assay: Growth inhibition of human HT-29 cells assessed as cell growth at 10 '-6 M after 48 hrs by sulforhodamine B assay; conditions: HT-29, 48 h, read-out: Activity
K562 = assay: Growth inhibition of human K562 cells assessed as cell growth at 10 '-4 M after 48 hrs by sulforhodamine B assay; conditions: K562, 48 h, read-out: Activity
NCI-H522 = assay: Growth inhibition of human NCI-H522 cells assessed as cell growth at 10 '-4 M after 48 hrs by sulforhodamine B assay; conditions: NCI-H522, 48 h, read-out: Activity
PC-3 = assay: Growth inhibition of human PC3 cells assessed as cell growth at 10 '-5 M after 48 hrs by sulforhodamine B assay; conditions: PC-3, 48 h, read-out: Activity
NCI-H23 [9] = assay: Growth inhibition of human NCI-H23 cells after 48 hrs by sulforhodamine B assay; conditions: NCI-H23, 48 h
Outline: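 NCI 60-cell-line five-dose screen. Cells were plated at 5,000–40,000/well by doubling time and grown 24 h at 37 °C, 5% CO2. Time-zero plates were TCA-fixed. Drug from DMSO stock was tested at 0.01, 0.1, 1, 10 and 100 µM final for 48 h continuous exposure. Read-out was SRB at 515 nm. GI50 is the concentration giving 50% reduction in net protein increase versus untreated control.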

HT-29 [10] = assay: Growth inhibition of human HT-29 cells assessed as cell growth at 10 '-7 M after 48 hrs by sulforhodamine B assay; conditions: HT-29, 48 h, read-out: Activity
Malme-3M = assay: Growth inhibition of human MALME-3M cells assessed as cell growth at 10 '-4 M after 48 hrs by sulforhodamine B assay; conditions: read-out: Activity
NCI-H23 [11] = assay: Growth inhibition of human NCI-H23 cells assessed as cell growth at 10 '-6 M after 48 hrs by sulforhodamine B assay; conditions: NCI-H23, 48 h, read-out: Activity
[12] = read-out: LD50 (the source's name)

SMILES: Cc1cc(=O)oc2cc(OCCn3c(C)nn(-c4ccc(Cl)cc4)c3=O)ccc12
- growth at 0.1 µM (MDA-MB-435): 94%
- growth at 0.1 µM (SNB-19): 89%
- growth at 0.1 µM (SK-OV-3): 103%
- growth at 1 µM (OVCAR-5): 89%
- inhibition of growth at 10 µM (OVCAR-8 [1]): 82.3%
- inhibition of growth at 10 µM (MDA-MB-231): 52.5%
- inhibition of growth at 10 µM (SK-MEL-5): 89.2%
- growth at 10 µM (NCI-H23 [2]): 32%
- growth at 0.1 µM (SN12C [3]): 90%
- growth at 100 µM (A498): -8%
- growth at 0.01 µM (SN12C [4]): 94%
- growth at 10 µM (DU-145): 18%
- growth at 0.01 µM (786-0): 103%
- growth at 10 µM (OVCAR-8 [5]): 31%
- growth at 100 µM (NCI-H23 [6]): 19%
- growth at 0.01 µM [7]: 96%
- GI50 (RPMI-8226): 1100 nM
- TGI (RPMI-8226): > 1000 nM
- CC50 (RPMI-8226; [12]): > 1000 nM
- growth at 0.1 µM (HCT-15): 95%
- growth at 10 µM (MDA-MB-468): 15%
- growth at 10 µM (COLO 205): -14%
- inhibition of growth at 10 µM (KM12): 68.6%
- inhibition of growth at 10 µM (SF-295): 86%
- growth at 1 µM (HT-29 [8]): 100%
- growth at 100 µM (K562): 12%
- growth at 100 µM (NCI-H522): -22%
- growth at 10 µM (PC-3): 48%
- GI50 (NCI-H23 [9]): 2830 nM
- TGI (NCI-H23 [9]): > 1000 nM
- CC50 (NCI-H23 [9]; [12]): > 1000 nM
- growth at 0.1 µM (HT-29 [10]): 106%
- growth at 100 µM (Malme-3M): 41%
- growth at 1 µM (NCI-H23 [11]): 64%
